Tests used:
[1] = system: cisplatin-induced mechanical allodynia; assay: Von Frey test, cisplatin-induced mechanical allodynia in mice; assay type: in vivo
[2] = system: HDAC6 compared with Class I HDACs; conditions: 42; cited from earlier work
DRG neurons = assay: Mitochondrial bioenergetics in DRG neurons isolated from treated mice; assay type: in vivo
How it was run: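 Cells were cultured overnight in an XF24 plate in Ham's F10 + N2, switched to XF medium 1 h before the run. Injections: oligomycin 2 μM, FCCP 4 μM, rotenone/antimycin A 2 μM each. Cycles: 2-min mix/3-min wait/2-min measure ×3. OCR was normalised to protein; basal, ATP-linked, leak and maximal respiration were derived.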

[3] = system: tibial nerve mitochondrial respiration; assay: Mitochondrial bioenergetics; assay type: in vivo, mice
How it was run: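 Tibial nerves were run in an islet-capture XF24 plate in XF medium with 5.5 mM glucose, 0.5 mM pyruvate and 1 mM glutamine. Oligomycin (12 μM), FCCP (20 μM) and rotenone/antimycin A (20 μM each) were injected in sequence, with 4 cycles (3-min mix/3-min wait/4-min measure) at baseline and after each injection. Basal, ATP-linked, proton leak, maximal and non-mitochondrial OCR were derived.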

IENF density = assay: Intra-epidermal nerve fiber; assay type: in vivo, mice
How it was run: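 Plantar hind-paw biopsies were cut as 25 μm frozen sections and stained for PGP9.5 and collagen IV, then imaged by confocal. IENFs crossing the dermal–epidermal junction were counted per mm of epidermis. Five random images per mouse, 4 mice/group, blinded analysis.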

rat DRG neurons = assay: Mitochondrial movement in cultured DRG neurons; assay type: cell-based; conditions: rat DRG neuron cultures, 3 hours
How it was run: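 Commercial DRG neurons were cultured 5–7 days, then given BacMam 2.0 GFP mitochondrial label 24 h before treatment. […] Live imaging was done at 37°C in CO2-independent Hibernate E medium that still contained the drugs, and mitochondrial movement was scored.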

[4] = system: cisplatin-induced numbness; assay: Adhesive removal test; assay type: in vivo; conditions: mice, treatment starting after 2 rounds of cisplatin, tested in week 5
How it was run: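 Test compound in 20% 2-hydroxypropyl-β-cyclodextrin + 0.5% hydroxypropyl methylcellulose in water, given i.p. at 3 or 10 mg/kg. A round adhesive patch was placed on the plantar hind paws. Time to a behavioural response (shaking, attempted removal) was recorded within a 15-minute test.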

HDAC1-9 = assay: HDAC enzyme assays, other isoforms; assay type: biochemical
How it was run: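 Test compound was diluted in 50 mM HEPES pH 7.4, 100 mM KCl, 0.001% Tween-20, 0.05% BSA and 20 μM TCEP, then preincubated 24 h with recombinant HDAC enzyme. Substrate at Km, with trypsin, was then added: acetyl-lysine tripeptide for HDAC1/2/3/6, trifluoroacetyl-lysine tripeptide for HDAC4/5/7/8/9. […] release was read over 30 min and the linear rate taken. IC50 came from a 4-parameter fit.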

[5] = system: histone acetylation in SK-N-BE2 cells; assay: Western blot of histone acetylation; assay type: cell-based; conditions: 5 hours, 3 nM to 10 μM
How it was run: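 SK-N-BE2 cells at 70% confluence were treated 5 h with test compound at 3 nM–10 μM final, with DMSO 0.1% total. Cells were washed in cold PBS and lysed in RIPA with protease inhibitors/PMSF, 10 min on ice. Lysates were sonicated and centrifuged. Supernatants were immunoblotted for histone H2BK5ac (rabbit polyclonal) and acetylated α-tubulin (mouse monoclonal).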

α-tubulin acetylation = assay: Western blot of acetylated α-tubulin in tibial nerves; assay type: in vivo; conditions: mice, saline or cisplatin followed by 11 doses
How it was run: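 Tibial nerves were first run in an XF24 OCR assay (XF medium with 5.5 mM glucose, 0.5 mM pyruvate, 1 mM glutamine). The same nerves were then western-blotted for acetylated α-tubulin with a rabbit monoclonal.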

[6] = system: paclitaxel-induced mechanical allodynia; assay: Von Frey test, paclitaxel-induced mechanical allodynia in rats; assay type: in vivo; conditions: 3 mg/kg oral twice daily for 7 days, last day tested
Cox IV, SDHA and VDAC = assay: Western blot of mitochondrial proteins in tibial nerves; assay type: in vivo, mice; conditions: 2 rounds of cisplatin and 11 injections
[7] = In vivo pharmacokinetics in mice; conditions: 5 mg/kg i.p.
How it was run: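 Mice were fasted overnight and given a single 5 mg/kg i.p. dose in 10% dimethylacetamide + 10% Solutol HS 15 in saline. Retro-orbital blood was taken at 5, 15, 30 min and 1, 2, 4, 8, 24 h. Plasma was spun at 2,000 × g, 5 min, 4°C. Levels were measured by LC-MS/MS against a standard curve in mouse plasma, then PK parameters calculated; n=3/group.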

[8] = system: cisplatin-induced spontaneous pain; conditions: cisplatin-treated mice, 2 weeks of daily treatment
[9] = system: α-tubulin acetylation in SK-N-BE2 cells; assay: Western blot of acetylated α-tubulin in SK-N-BE2 cells; assay type: cell-based; conditions: 5 hours
How it was run: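 SK-N-BE2 cells grown to 70% confluence, then exposed 5 h to test compound in DMSO (0.1% DMSO final in all wells). Cells PBS-washed, lysed in cold RIPA buffer with protease inhibitors and PMSF, sonicated, and centrifuged. Supernatants immunoblotted for acetylated α-tubulin (mouse monoclonal) and, as a non-HDAC6 substrate, histone H2BK5ac (rabbit polyclonal).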

GFAP expression = assay: GFAP immunofluorescence in spinal cord dorsal horn; assay type: in vivo; conditions: cisplatin-treated mice, 3 doses of 10 mg/kg

In the case of `O=C(CCCCCCNC(=O)c1cnc(N(c2ccccc2)c2ccccc2)nc1)NO` [ACY-1215, Ricolinostat, reference compound], the “persistence of the beneficial effect after completion of treatment” value ([1]; 30 mg/kg oral daily for two weeks, last time point tested) is listed as “still present one week after completion of treatment” and the “selectivity against HDAC6 compared with Class I HDACs” value [2] is listed as “over 10 fold”.

With `N.N.[Cl][Pt][Cl]` [cisplatin, Cisplatin, reference compound] the “mitochondrial bioenergetics in DRG neurons” value (DRG neurons; mice, 2 rounds of cisplatin) was “overall decrease in mitochondrial bioenergetics”, the “mitochondrial respiration in tibial nerves” value ([3]; mice, 2 cycles of cisplatin 2.3 mg/kg i.p. x 5 days) was “significantly decreased mitochondrial respiration” and the “IENF density in plantar surface of the paw” value (IENF density; mice, 2 cycles of cisplatin) was “reduced the IENF density”. For the same molecule, the “percentage of moving mitochondria” value (rat DRG neurons; cisplatin 80 μM, vs vehicle) was “decreased the percentage of moving mitochondria”.

In the case of ACY-1083, the “mechanical sensitivity in the absence of cisplatin treatment” value ([1]; 10 mg/kg) is reported as “did not alter mechanical sensitivity”, the “time after the first dose at which the effect was first detected” value ([1]; 10 mg/kg i.p.) is reported as 24 h and the “effect of a second round of 7 daily injections on mechanical allodynia” value ([1]; 10 mg/kg, 7 days, 7 days rest) is reported as “transiently reversed cisplatin-induced mechanical allodynia again”. For the same molecule, the “prevention of development of mechanical allodynia” value ([1]; administered i.p. 1 hour prior to each dose of cisplatin) was “capable of preventing the development of mechanical allodynia”, the “mitochondrial bioenergetics in DRG neurons of cisplatin-treated mice” value (DRG neurons; 2 rounds of cisplatin and 11 injections) was “did not detect a similar recovery” and the “mitochondrial bioenergetics in DRG neurons, treatment alone” value (DRG neurons; mice without cisplatin, either time point) was “did not have any effect on mitochondrial bioenergetics in DRG neurons”. The “mitochondrial bioenergetics in DRG neurons of cisplatin-treated mice” value (DRG neurons; two weeks of treatment, 2 weeks after the last dose) was “significant recovery of mitochondrial bioenergetics”, the “cisplatin-induced numbness: time to respond to adhesive patch” value [4] was “normalized the response time” and the “inhibitory activity against other enzymes” value (HDAC1-9) was “negligible inhibitory activity against other enzymes”. For the same molecule, the “selectivity for HDAC6 over all other HDAC isoforms tested” value (HDAC1-9; HDAC1-9) was 260 fold, the “concentration at which an effect on histone acetylation is evident” value [5] was 10 µM and the “α-tubulin acetylation in tibial nerves” value (α-tubulin acetylation) was “increased α-tubulin acetylation”. For the same molecule, the “mitochondrial respiration in tibial nerve of cisplatin-treated mice” value ([3]; 2 cycles of cisplatin followed by 11 doses) was “normalized all aspects of the cisplatin-induced decrease in mitochondrial respiration”, the “mitochondrial bioenergetics in tibial nerve, treatment alone” value ([3]; mice without cisplatin, 11 doses) was “did not have any effect on mitochondrial bioenergetics” and the “IENF density in cisplatin-treated mice, prolonged regimen” value (IENF density; 2 cycles of cisplatin and 11 doses) was “completely reversed the cisplatin-induced loss of IENFs”. For the same molecule, the “IENF density in cisplatin-treated mice, short-term treatment” value (IENF density; short-term treatment) was “had no effect on IENF density”, the “persistence of the protective effect after the last dose” value [6] was ≥ 3 days and the “Cox IV levels in tibial nerve of cisplatin-treated mice” value (Cox IV, SDHA and VDAC) was “normalized Cox IV levels”. The “biologically active plasma exposure after dosing” value [7] was 8 hours, the “half-life (T1/2)” value [7] was 3.5 h and the “maximum plasma concentration (Cmax)” value [7] was 936 ng/mL. For the same molecule, the “spontaneous pain: preference for retigabine-paired light chamber” value [8] was “did not develop a preference for the retigabine-paired light chamber”, the “selectivity towards HDAC6 in cells (α-tubulin vs histone acetylation)” value [9] was “over 300 fold” and the “concentration at which the increase in α-tubulin acetylation starts” value ([9]; 3 nM to 10 μM) was 30 nM. The “percentage of moving mitochondria, co-administration with cisplatin” value (rat DRG neurons; 100 nM with cisplatin 80 μM) was “prevented this cisplatin-induced decrease in mitochondrial transport” and the “GFAP expression in dorsal horn of spinal cord” value (GFAP expression) was “normalized GFAP expression to levels comparable to saline-treated animals”.

From publication PMC5435512 (Pain, 2017)
